From ChEMBL document CHEMBL1649143, “In vitro activities of fluconazole and voriconazole against clinical isolates of Candida spp. determined by disk diffusion testing in Turin, Italy” (2009)
Values after ≈ are worked out from the molar mass of the structure shown.

How the values were obtained:
[1] = Antifungal activity against Candida membranifaciens assessed as percent susceptible isolates at 1 ug/disc by CLSI M44-A disk diffusion method; format: functional
Summary of the method: (§1)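 Agar disk diffusion per CLSI M44-A on clinical Candida isolates collected in Turin, Italy; 1,024 isolates tested in total. Each isolate was classed as susceptible (S), susceptible-dose dependent (SDD) or resistant (R), and the percentage of isolates per species in each category was reported.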

[2] = system: Pichia norvegensis; experiment: Antifungal activity against Candida norvegensis assessed as percent susceptible isolates at 1 ug/disc by CLSI M44-A disk diffusion method
[3] = system: Candida albicans; experiment: Antifungal activity against Candida albicans assessed as percent susceptible isolates at 1 ug/disc by CLSI M44-A disk diffusion method; format: functional; summary of the method: as §1
[4] = system: Candida parapsilosis; experiment: Antifungal activity against Candida parapsilosis assessed as percent susceptible isolates at 1 ug/disc by CLSI M44-A disk diffusion method; format: functional; summary of the method: as §1
[5] = system: Pichia fermentans; experiment: Antifungal activity against Candida lambica assessed as percent susceptible isolates at 1 ug/disc by CLSI M44-A disk diffusion method; format: functional; summary of the method: as §1
[6] = system: Kluyveromyces marxianus; experiment: Antifungal activity against Candida kefyr assessed as percent dose dependent percent susceptible isolates at 1 ug/disc by CLSI M44-A disk diffusion method; format: functional; summary of the method: as §1
[7] = system: Candida tropicalis; experiment: Antifungal activity against Candida tropicalis assessed as dose dependent percent susceptible isolates at 1 ug/disc by CLSI M44-A disk diffusion method; format: functional; summary of the method: as §1
[8] = Antifungal activity against Candida holmii assessed as percent susceptible isolates at 1 ug/disc by CLSI M44-A disk diffusion method; format: functional; conditions: Kazachstania exigua; summary of the method: as §1
[9] = system: Nakaseomyces glabratus; experiment: Antifungal activity against Candida glabrata by reference dilution method; format: functional
[10] = system: Candida tropicalis; experiment: Antifungal activity against Candida tropicalis assessed as percent susceptible isolates at 1 ug/disc by CLSI M44-A disk diffusion method; format: functional; summary of the method: as §1
[11] = system: Candida; experiment: Antifungal activity against Candida sp. by reference dilution method; format: functional
[12] = system: Kluyveromyces marxianus; experiment: Antifungal activity against Candida kefyr assessed as percent susceptible isolates at 1 ug/disc by CLSI M44-A disk diffusion method; format: functional; summary of the method: as §1
[13] = system: Pichia norvegensis; experiment: Antifungal activity against Candida norvegensis by reference dilution method; format: functional
[14] = system: Cyberlindnera jadinii; experiment: Antifungal against Candida utilis assessed as percent susceptible isolates at 1 ug/disc by CLSI M44-A disk diffusion method; format: functional; summary of the method: as §1
[15] = system: [Candida] intermedia; experiment: Antifungal activity against Candida intermedia assessed as percent susceptible isolates at 1 ug/disc by CLSI M44-A disk diffusion method; format: functional, Sungouiella intermedia; summary of the method: as §1
[16] = system: Clavispora lusitaniae; experiment: Antifungal activity against Candida lusitaniae assessed as percent susceptible isolates at 1 ug/disc by CLSI M44-A disk diffusion method; format: functional; summary of the method: as §1
[17] = system: Candida albicans; experiment: Antifungal activity against Candida albicans by reference dilution method; format: functional
[18] = system: Nakaseomyces glabratus; experiment: Antifungal activity against Candida glabrata assessed as dose dependent percent susceptible isolates at 1 ug/disc by CLSI M44-A disk diffusion method; format: functional; summary of the method: as §1
[19] = system: Diutina rugosa; experiment: Antifungal activity against Candida rugosa assessed as percent susceptible isolates at 1 ug/disc by CLSI M44-A disk diffusion method; format: functional; summary of the method: as §1
[20] = system: Candida tropicalis; experiment: Antifungal activity against Candida tropicalis assessed as percent resistant isolates at 1 ug/disc by CLSI M44-A disk diffusion method; format: functional; summary of the method: as §1
[21] = Antifungal activity against Candida humicola assessed as percent susceptible isolates at 1 ug/disc by CLSI M44-A disk diffusion method; format: functional; summary of the method: as §1
[22] = system: Pichia kudriavzevii; experiment: Antifungal activity against Candida krusei assessed as dose dependent percent susceptible isolates at 1 ug/disc by CLSI M44-A disk diffusion method; format: functional; summary of the method: as §1
[23] = system: Candida tropicalis; experiment: Antifungal activity against Candida tropicalis by reference dilution method; format: functional
[24] = system: Pichia kudriavzevii; experiment: Antifungal activity against Candida krusei assessed as percent susceptible isolates at 1 ug/disc by CLSI M44-A disk diffusion method; format: functional; summary of the method: as §1
[25] = system: Nakaseomyces glabratus; experiment: Antifungal activity against Candida glabrata assessed as percent susceptible isolates at 1 ug/disc by CLSI M44-A disk diffusion method; format: functional; summary of the method: as §1
[26] = system: Pichia kudriavzevii; experiment: Antifungal activity against Candida krusei assessed as percent resistant isolates at 1 ug/disc by CLSI M44-A disk diffusion method; format: functional; summary of the method: as §1
[27] = system: Pichia norvegensis; experiment: Antifungal activity against Candida norvegensis assessed as percent dose dependent percent susceptible isolates at 1 ug/disc by CLSI M44-A disk diffusion method; format: functional; summary of the method: as §1
[28] = system: Nakaseomyces glabratus; experiment: Antifungal activity against Candida glabrata assessed as percent resistant isolates at 1 ug/disc by CLSI M44-A disk diffusion method; format: functional; summary of the method: as §1
[29] = system: Kluyveromyces marxianus; experiment: Antifungal activity against Candida kefyr by reference dilution method; format: functional
[30] = system: Candida parapsilosis; experiment: Antifungal activity against Candida parapsilosis by reference dilution method; format: functional; conditions: Lodderomyces parapsilosis
[31] = system: Pichia kudriavzevii; experiment: Antifungal activity against Candida krusei by reference dilution method; format: functional

Compound: C[C@@H](c1ncncc1F)[C@](O)(Cn1cncn1)c1ccc(F)cc1F [VORICONAZOLE]
- Activity [1]: 100%
- Activity [2]: 93%
- Activity [3]: 99.8%
- Activity [4]: 100%
- Activity [5]: 100%
- Activity [6]: 4%
- Activity [7]: 3%
- Activity [8]: 100%
- MIC50 [9]: 0.25 µg/mL (≈ 0.716 µM)
- MIC90 [9]: 4 µg/mL (≈ 11.5 µM)
- Activity [10]: 90%
- MIC50 [11]: 0.06 µg/mL (≈ 0.172 µM)
- MIC90 [11]: 1 µg/mL (≈ 2.86 µM)
- Activity [12]: 96%
- MIC50 [13]: 0.25 µg/mL (≈ 0.716 µM)
- MIC90 [13]: 1 µg/mL (≈ 2.86 µM)
- Activity [14]: 100%
- Activity [15]: 100%
- Activity [16]: 100%
- MIC50 [17]: 0.06 µg/mL (≈ 0.172 µM)
- MIC90 [17]: 0.12 µg/mL (≈ 0.344 µM)
- Activity [18]: 3%
- Activity [19]: 100%
- Activity [20]: 7%
- Activity [21]: 100%
- Activity [22]: 4%
- MIC50 [23]: 0.12 µg/mL (≈ 0.344 µM)
- MIC90 [23]: 2 µg/mL (≈ 5.73 µM)
- Activity [24]: 92%
- Activity [25]: 87%
- Activity [26]: 4%
- Activity [27]: 7%
- Activity [28]: 11%
- MIC [29]: 0.008 µg/mL (≈ 0.0229 µM)
- MIC50 [29]: 0.01 µg/mL (≈ 0.0286 µM)
- MIC90 [29]: 0.06 µg/mL (≈ 0.172 µM)
- MIC50 [30]: 0.06 µg/mL (≈ 0.172 µM)
- MIC90 [30]: 0.12 µg/mL (≈ 0.344 µM)
- MIC50 [31]: 0.5 µg/mL (≈ 1.43 µM)
- MIC90 [31]: 2 µg/mL (≈ 5.73 µM)
